Data set [1] in a line: Half-life in rat serum. The format is ADME, organism-based. The method in brief:
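Compounds incubated at 37°C in fresh rat serum; aliquots removed at several time points and analysed by HPLC to estimate half-life.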

The next data set relates to IMR-32. The experiment in a line: Cytotoxic activity against human neuroblastoma IMR32 cells. The format is functional, cell-based. The method in brief:
(§1)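 Human neuroblastoma IMR-32 cells (somatostatin receptor/SSTR2 over-expressing) exposed to a range of compound concentrations for 3 days, in quadruplicate; viability read by MTT assay; IC50 taken from dose-response curves.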

For data set [2], the species on record is Rattus norvegicus. The experiment in a line: Inhibitory activity against GHRH-stimulated GH release from monolayer cultures of rat pituitary cells. The format is functional, cell-based. The following applies: Pituitary gland cell. The gist of the method: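 Monolayer cultures of rat pituitary cells stimulated with GHRH; agonist potency measured as inhibition of GH release, expressed as IC50.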

For the next data set, the target named is Somatostatin receptor. The experiment in a line: Cytotoxic activity against human neuroblastoma IMR32 cells which over-express somatostatin receptors. The format is functional, cell-based. The conditions noted are these: imr-32. The method in brief: as §1
The species entered for data set [3] is Rattus norvegicus. The experiment in a line: Inhibitory activity against GHRH-stimulated GH release from monolayer cultures of rat pituitary cells; na is not active. In kind it is functional, cell-based. The following applies: pituitary gland cell.
Data set [4] in a line: Half-life in phosphate buffer. In kind it is ADME. The method in brief: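 Incubated in 0.1 M phosphate buffer at 37°C; aliquots taken at various time points and analysed by HPLC to give half-life. The experiment ran for 50 h.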

Molecules are shown by their SMILES.

Take `CCCC[C@H](NC(=O)[C@@H](CO)NC(=O)CN(CCN)C(=O)O[C@]1(CC)C(=O)OCc2c1cc1n(c2=O)Cc2cc3ccccc3nc2-1)C(=O)N[C@H](Cc1ccc(O)cc1)C(=O)N[C@H](CO)C(=O)N[C@@H]1CSSC[C@H](C(=O)N[C@H](C(N)=O)[C@@H](C)O)NC(=O)[C@H]([C@@H](C)O)NC(=O)[C@H](CCCN)NC(=O)[C@@H](Cc2c[nH]c3ccccc23)NC(=O)[C@H](Cc2ccccc2)NC1=O`: the half-life (commonly the time in which the quantity being followed falls by half) in data set [1] was 106 h. The IC50 (as a rule, the midpoint of a concentration-inhibition curve) in the data set on IMR-32 turned out to be 374 nM; in the data set listed under Rattus norvegicus [2], 0.32 nM.
On to `CC[C@@]1(O)C(=O)OCc2c1cc1n(c2=O)Cc2cc3ccccc3nc2-1` [CAMPTOTHECIN], for which the results for the IC50 at Somatostatin receptor and in the data set filed under Rattus norvegicus [3] were 2.21 nM and “Not Active”, respectively.
In the case of `CCCC[C@H](NC(=O)[C@@H](CO)NC(=O)CN(CCN)C(=O)Oc1cc(/C=C\c2cc(OC)c(OC)c(OC)c2)ccc1OC)C(=O)N[C@H](Cc1ccc(O)cc1)C(=O)N[C@H](CO)C(=O)N[C@@H]1CSSC[C@H](C(=O)N[C@H](C(N)=O)[C@@H](C)O)NC(=O)[C@H]([C@@H](C)O)NC(=O)[C@H](CCCN)NC(=O)[C@@H](Cc2c[nH]c3ccccc23)NC(=O)[C@H](Cc2ccccc2)NC1=O`, the results for the half-life in data set [1] and in data set [4] were 4 h and 31 h, respectively. In addition, the IC50 on Somatostatin receptor amounted to 2.79 nM; in the data set listed under Rattus norvegicus [2] it was 0.31 nM.
Regarding `CCCC[C@H](NC(=O)[C@@H](CO)NC(=O)CN(CCCN)C(=O)O[C@]1(CC)C(=O)OCc2c1cc1n(c2=O)Cc2cc3ccccc3nc2-1)C(=O)N[C@H](Cc1ccc(O)cc1)C(=O)N[C@H](CO)C(=O)N[C@@H]1CSSC[C@H](C(=O)N[C@H](C(N)=O)[C@@H](C)O)NC(=O)[C@H]([C@@H](C)O)NC(=O)[C@H](CCCN)NC(=O)[C@@H](Cc2c[nH]c3ccccc23)NC(=O)[C@H](Cc2ccccc2)NC1=O`, the half-life in data set [1] was 72 h. Also, the IC50 at Somatostatin receptor was over 1000 nM; in the data set filed under Rattus norvegicus [2], 0.26 nM.
Take `CCCC[C@H](NC(=O)[C@@H](CO)NC(=O)CN(CCN(C)C)C(=O)O[C@]1(CC)C(=O)OCc2c1cc1n(c2=O)Cc2cc3ccccc3nc2-1)C(=O)N[C@H](Cc1ccc(O)cc1)C(=O)N[C@H](CO)C(=O)N[C@@H]1CSSC[C@H](C(=O)N[C@H](C(N)=O)[C@@H](C)O)NC(=O)[C@H]([C@@H](C)O)NC(=O)[C@H](CCCN)NC(=O)[C@@H](Cc2c[nH]c3ccccc23)NC(=O)[C@H](Cc2ccccc2)NC1=O`: the half-life in data set [1] is 59 h. For the same compound, the IC50 against Somatostatin receptor was 571 nM; in the data set filed under Rattus norvegicus [2], 0.3 nM.
For the compound `CCCC[C@H](NC(=O)[C@@H](CO)NC(=O)CN(CCO)C(=O)O[C@]1(CC)C(=O)OCc2c1cc1n(c2=O)Cc2cc3ccccc3nc2-1)C(=O)N[C@H](Cc1ccc(O)cc1)C(=O)N[C@H](CO)C(=O)N[C@@H]1CSSC[C@H](C(=O)N[C@H](C(N)=O)[C@@H](C)O)NC(=O)[C@H]([C@@H](C)O)NC(=O)[C@H](CCCN)NC(=O)[C@@H](Cc2c[nH]c3ccccc23)NC(=O)[C@H](Cc2ccccc2)NC1=O`, the IC50 against Somatostatin receptor is over 1000 nM; in the data set listed under Rattus norvegicus [2], 0.49 nM.
Consider `CCCC[C@H](NC(=O)[C@@H](CO)NC(=O)CN(CCNC)C(=O)O[C@]1(CC)C(=O)OCc2c1cc1n(c2=O)Cc2cc3ccccc3nc2-1)C(=O)N[C@H](Cc1ccc(O)cc1)C(=O)N[C@H](CO)C(=O)N[C@@H]1CSSC[C@H](C(=O)N[C@H](C(N)=O)[C@@H](C)O)NC(=O)[C@H]([C@@H](C)O)NC(=O)[C@H](CCCN)NC(=O)[C@@H](Cc2c[nH]c3ccccc23)NC(=O)[C@H](Cc2ccccc2)NC1=O`, for which the half-life was 18 h in data set [1] and 123 h in data set [4]. For the same compound, the IC50 against Somatostatin receptor turned out to be 54.2 nM; in the data set listed under Rattus norvegicus [2], 0.27 nM.
